Measurements from different studies.
pIC50: −log10 of the molar value.
Observed: cell growth or viability

Compound	cell line	technique	tested at	time	notes	measurement	value
O=c1c(O[C@@H]2O[C@H](CO)[C@@H](O)[C@H](O)[C@H]2O)c(-c2ccc(O)cc2)oc2cc(O)cc(O)c12	HepG2	WST-1	–	–	–	pIC50	4.42
CC(C)[C@H](N)C(=O)N1CCC[C@H]1B(O)O	HEK-293T	ATP luminescence	60 µM	5 days	–	viability	97%
COC(=O)[C@@H]1[C@@H](c2ccccc2)[C@]2(c3ccc(OC)cc3)Oc3cc(OC)cc(OC)c3[C@@]23N=C(C)N[C@@]13O	HepG2	MTT	–	24 h	–	CC50	0.0658 µM
CC(C)(CO)C(=O)SCCOP(=O)(NCc1ccccc1)OC[C@H]1O[C@@H](n2cnc3c(=O)[nH]c(N)nc32)[C@](C)(O)[C@@H]1O (mixture of isomers)	Huh-7	–	–	–	replicon	CC50	> 10 µM
CC(C)(C)C(O)C(Oc1ccc(-c2ccccc2)cc1)n1cncn1 (centres unmarked)	Huh-7	MTT	–	24 h	–	CC50	> 400 µM
CCCCCCCCCCOc1cc2c(O)c(C(=O)OCC)cnc2cc1OCC	Huh-7	–	–	72 h	–	pIC50	< 4.00
CCOC(=O)CCc1ccccc1OP(=O)(OC[C@H]1O[C@@H](n2cnc3c(N)nc(N)nc32)[C@](C)(O)[C@@H]1O)Oc1ccccc1CCC(=O)OCC	Huh-7	–	–	–	replicon	CC50	> 10 µM
CCC/C=C/C=C/C(=O)O[C@H]1/C(=C/C(=O)OC)C[C@H]2C[C@H]([C@@H](C)O)OC(=O)C[C@H](O)C[C@@H]3C[C@H](OC(C)=O)C(C)(C)[C@](O)(C[C@@H]4C/C(=C/C(=O)OC)C[C@H](/C=C/C(C)(C)[C@]1(O)O2)O4)O3	BGM	MTS	–	5 days	–	CC50	~100 µM
